Measured values pooled from the literature.
Compare with care: the assays were run in different laboratories.
SLC2A9: Solute carrier family 2, facilitated glucose transporter member 9 (SLC2A9, Homo sapiens, UniProt Q9NRM0)

O=C(C=Cc1ccccc1)Nc1cc(-c2ccnc(N3CCC(O)CC3)c2)ccn1 has a Kd of 0.121 µM (Nuclear receptor subfamily 4immunitygroup A member 1 (NR4A1, Homo sapiens, UniProt P22736); binding; SPR).
For CCOC(=O)/C=C/C(=O)[C@H](CC(C)C)NC(=O)[C@H](Cc1ccccc1)NC(=O)[C@H](Cc1ccccc1)N=[N+]=[N-] (mixture of isomers), the IC50 was 0.13 µM (Procathepsin L (CTSL, Homo sapiens, UniProt P07711); enzyme activity; inhibitor).
With Cc1ccc2oc(=O)cc(NCCO)c2c1 the IC50 was 178 µM (Alpha-1B adrenergic receptor (Adra1b, Rattus norvegicus, UniProt P15823); calcium signal; antagonist).
For COc1ccc(C[C@H]2COC(=O)[C@@H]2Cc2ccc(OCC(=O)Nc3ccc(C(=O)Nc4ccccc4N)cc3)c(OC)c2)cc1OC, the IC50 was greater than 10 µM (Histone deacetylase 4 (HDAC4, Homo sapiens, UniProt P56524); enzyme activity; inhibitor).
O=C1CCc2ccccc2O1 gave a Ki of 25.8 µM (cah (Neisseria gonorrhoeae, UniProt Q50940); enzyme activity; inhibitor; stopped-flow).
With CCCCCCCc1cc(O)cc(=O)o1 the IC50 was 10.6 µM (Aldo-keto reductase family 1 member C3 (AKR1C3, Homo sapiens, UniProt P42330); enzyme activity; inhibitor).
For Nc1ncnc2c1ncn2[C@@H]1O[C@H](CO)[C@@H](O)[C@H]1O, the IC50 was greater than 4000 µM (SLC2A9; transporter uptake; inhibitor; radiometric; oocytes).
For N=c1c[n+](N2CCOCC2)[n-]o1, the IC50 was 7 µM (NAD-dependent protein deacetylase sirtuin-1 (SIRT1, Homo sapiens, UniProt Q96EB6); enzyme activity; inhibitor).
O=C(c1ccc(OCCN2CCCCC2)cc1)c1c(-c2ccc(O)cc2)sc2cc(O)ccc12 has a Kd of 0.0297 µM (Protein disulfide-isomerase (P4HB, Homo sapiens, UniProt P07237); binding; SPR).
N[C@@H](Cc1ccccc1)C(=O)O has an IC50 of 82.6 µM (Alkaline phosphatase, placental type (Homo sapiens, UniProt P05187); enzyme activity; inhibitor).
Cn1c(=O)c2c(ncn2C)n(C)c1=O has an IC50 of greater than 1000 µM (SLC2A9; transporter uptake; inhibitor; radiometric; oocytes).
With Nc1ncnc2c1ncn2[C@@H]1O[C@H](COP(=O)(O)CP(=O)(O)OP(=O)(O)O)[C@@H](O)[C@H]1O the Kd was 0.043 µM (P2X purinoceptor 1 (P2RX1, Homo sapiens, UniProt P51575); binding; radioligand).
